From PubChem
STEP inh – inhibitors of human striatal-enriched phosphatase STEP; P54829; recombinant STEP, OMFP fluorogenic substrate, fluorescence; inhibition, % at 20 µM; 0.25% of 360,000 active; AID 588621;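 active means inhibition at 20 µM, scaled per plate between control wells, above about 37%, limit read from the data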
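Assay system: isolated STEP enzyme. Buffer or medium: pH 6.0 Bis-Tris with DTT and Tween 20. Also added: fluorogenic phosphatase substrate OMFP at 25 µM final. Dosing: 20 µM, 1% DMSO. Timing: 20 min reaction, room temperature, in the dark. Measured by: fluorescence intensity, excitation 480 nm, emission 540 nm. Evaluation: normalized % inhibition.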
SUMO1-SIM PPI – alters human SUMO1 binding to SIM partners | P63165 | SUMO1 binding to a labelled peptide, TR-FRET, 1 h | inhibition, % at 20 µM | 0.33% of 360,000 active | AID 602429; in the data active means inhibition above about 37%
DNMT1 block – inhibitors of human DNMT1; DNMT1 molecular beacon, Hinp1I cleavage, fluorescence; inhibition (reported as % activation of signal), % at 10 µM; P26358; 0.83% of 360,000 active; in the data active means inhibition above about 50%
Target sequence (P26358 504-1616 limits assumed): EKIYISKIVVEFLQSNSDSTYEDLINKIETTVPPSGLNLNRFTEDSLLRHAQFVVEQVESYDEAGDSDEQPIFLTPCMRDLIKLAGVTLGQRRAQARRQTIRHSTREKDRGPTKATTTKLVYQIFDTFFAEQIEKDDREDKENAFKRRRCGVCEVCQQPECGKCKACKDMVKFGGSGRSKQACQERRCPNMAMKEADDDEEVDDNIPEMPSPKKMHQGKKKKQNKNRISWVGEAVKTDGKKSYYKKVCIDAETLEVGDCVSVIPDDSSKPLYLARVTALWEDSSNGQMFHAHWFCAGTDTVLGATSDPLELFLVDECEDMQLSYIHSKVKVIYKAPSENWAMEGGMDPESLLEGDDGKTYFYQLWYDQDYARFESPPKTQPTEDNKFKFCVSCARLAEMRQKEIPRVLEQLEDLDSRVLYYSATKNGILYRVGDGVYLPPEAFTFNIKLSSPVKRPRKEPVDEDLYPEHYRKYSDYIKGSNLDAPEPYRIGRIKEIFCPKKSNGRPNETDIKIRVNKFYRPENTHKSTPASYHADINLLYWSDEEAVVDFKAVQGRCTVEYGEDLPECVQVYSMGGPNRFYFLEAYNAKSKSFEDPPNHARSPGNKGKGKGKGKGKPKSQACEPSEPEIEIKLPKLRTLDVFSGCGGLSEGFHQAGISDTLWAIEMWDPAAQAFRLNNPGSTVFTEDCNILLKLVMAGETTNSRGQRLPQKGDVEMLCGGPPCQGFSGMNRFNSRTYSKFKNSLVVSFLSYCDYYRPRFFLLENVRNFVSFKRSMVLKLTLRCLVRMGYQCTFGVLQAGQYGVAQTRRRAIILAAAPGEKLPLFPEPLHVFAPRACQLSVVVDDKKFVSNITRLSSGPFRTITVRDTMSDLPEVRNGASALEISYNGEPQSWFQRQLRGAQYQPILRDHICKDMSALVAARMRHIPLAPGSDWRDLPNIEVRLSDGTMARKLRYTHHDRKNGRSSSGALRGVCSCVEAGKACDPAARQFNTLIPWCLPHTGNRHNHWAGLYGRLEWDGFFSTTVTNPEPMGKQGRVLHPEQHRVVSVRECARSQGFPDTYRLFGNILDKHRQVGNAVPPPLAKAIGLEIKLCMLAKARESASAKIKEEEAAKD
GRK2 aptamer HTS – inhibitors of human GRK2 displacing RNA aptamer | AID 488847 | 0.59% of 330,000 active | inhibition of aptamer binding, % at 10 µM | P25098 | bead flow cytometry, FAM-aptamer displacement from GRK2;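 active means inhibition of aptamer binding above 40%, roughly 3 SD of noise, on plates passing a quality check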;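 further: median bead fluorescence of bound FAM aptamer so fluorescent compounds give negative values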
Scp1 inh – inhibitors of human Scp-1 phosphatase | Recombinant Scp1, phosphopeptide, malachite green phosphate absorbance | inhibition, % at 20 µM | 0.88% of 340,000 active;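 active means inhibition above about 50% at 20 µM, limit read from the data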
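Times: enzyme reaction 45 min at room temperature, colour 5 min, stabilisation 30 min. Material: SCP-1 catalytic fragment, aa 76-261. Medium: Acidic Tris acetate buffer with magnesium and detergent. Signal: colorimetric free-phosphate detection, absorbance 630 nm. Read-out basis: % inhibition of SCP-1 phosphate liberation. Reagent: Phosphorylated 17-residue peptide substrate.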
LMPTP block – blocks human LMPTP phosphatase | recombinant LMPTP-A, OMFP fluorogenic substrate, fluorescence intensity | inhibition, % at 20 µM | P24666 | 0.22% of 360,000 active;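 active means compounds that cut the enzyme signal by at least half of the control window in the single-dose screen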
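Assay system: LMPTP-A phosphatase enzyme | Input: 0.625 nM enzyme | Also added: Fluorogenic phosphatase substrate OMFP at 400 µM final | Compound dosing: One test concentration per compound, 20 µM, with 3% DMSO overall | Schedule: 50 min enzyme reaction at room temperature, protected from light | Signal: Fluorescence intensity | Benchmarks: no-enzyme and uninhibited controls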
Scp1 confirm – Scp-1 (human) inhibition, single-dose confirmed. shares compounds with Scp1 inh. recombinant SCP-1 catalytic domain, phosphate release, malachite green absorbance. inhibition, % at 20 µM. 61% of 2,500 active
MG interference – colorimetric interference in Scp-1 counter-screen | shares compounds with Scp1 inh | Colorimetric interference counterscreen, malachite green absorbance 630 nm | apparent inhibition (interference), % at 20 µM | 2,500 tested, under 10 active;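 further: compounds added after enzyme reaction finished so only phosphate colour detection is probed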
Scp-1 Tm shift – binds human Scp-1, shifting its melting temperature; shares compounds with Scp1 inh; Recombinant SCP1, Sypro Orange thermal shift Tm; thermal shift relative to vanadate control, % at 40 µM; 25% of 1,500 active;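 active means substances whose mean melting-temperature shift, as a percentage of the reference inhibitor's shift, reaches about 5.3%, limit read from the data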
DNMT1 inh conf – DNMT1 inhibition confirmation, single concentration; shares compounds with DNMT1 block; DNMT1 molecular beacon HinP1I cleavage, fluorescence; inhibition, % at 10 µM; 8% of 2,300 active;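 active means average inhibition of at least 30% in the single-concentration confirmation test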
Beacon interf – shows spectral interference in the DNMT1 beacon assay | shares compounds with DNMT1 block | DNMT1 molecular beacon spectral interference counterscreen, fluorescence 485/520 | activation (fluorescence interference), % at 10 µM | 1% of 2,300 active | AID 602387;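 active means activation of at least 30% at 10 µM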;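 further: DNMT1 catalytic domain with a HinP1I cleavage step and a FAM/dabcyl DNA beacon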
Of the large screens only hits and unclear results are named; the others gave an inactive call (follow-up assays come after a bar, where shown). Compounds with a hit are over-represented: about 2.1% of the library has one in this group of screens.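 How the source made its calls, unless noted: active means inhibition of at least 30% at 20 µM; inactive means the rest.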

S=C(NCCN1CCOCC1)Nc1ccc(Cl)cc1Cl	none
COC(=O)c1sc(NC(=O)c2ccncc2)nc1C	none
Clc1cc(Cl)cc(C2=NC(Cc3ccccc3)CO2)c1 (stereo not drawn)	none
Cc1nc2ccc(NC(=O)N3CCCCC3)cc2nc1C	none
O=C(CNC(=O)c1cccc(OC(F)F)c1)OCc1cc(=O)n2cc(Br)ccc2n1	DNMT1 block 107.6, Scp1 inh 61.4 | Scp1 confirm 58.4 | MG interference inactive | Scp-1 Tm shift inactive | DNMT1 inh conf inactive | Beacon interf inactive
O=C1NC(=S)NC1=Cc1ccco1	DNMT1 block 53.2, Scp1 inh 58.8 (no result: GRK2 aptamer HTS) | Scp1 confirm 54.1 | MG interference inactive | Scp-1 Tm shift inactive | DNMT1 inh conf inactive | Beacon interf inactive
N#Cc1ccccc1S(=O)(=O)N1CCN(C(=O)C2CCCC2)CC1	none
Cc1cccc(NC(=S)NC(=O)CC2CC(C)(C)OC2=O)c1 (stereo not drawn)	none | Scp1 confirm inactive | MG interference inactive
COCCCNC(=O)c1ccc(S(=O)(=O)c2ccc(C)cc2)c(NC(C)=O)c1	none
CN(CCOC(=O)/C=C/c1ccco1)Cc1ccccc1	DNMT1 block 78.0, Scp1 inh 65.6 | Scp1 confirm 52.9 | MG interference inactive | Scp-1 Tm shift inactive | DNMT1 inh conf inactive | Beacon interf inactive
COC(=O)c1cc(NC(=O)Cc2cccs2)cc(C(=O)OC)c1	DNMT1 block 57.8, Scp1 inh 75.7 | Scp1 confirm 64.8 | MG interference inactive | Scp-1 Tm shift 6.3 | DNMT1 inh conf inactive | Beacon interf inactive
CCCc1nc2sc3ccccc3c(=O)c2c(=O)n1Cc1ccco1	DNMT1 block 75.6, Scp1 inh 68.1 (no result: GRK2 aptamer HTS) | Scp1 confirm 54.1 | MG interference inactive | Scp-1 Tm shift inactive | DNMT1 inh conf inactive | Beacon interf inactive
CCOc1ccc(N=C2NC(=O)S/C2=C\c2ccc(OC)cc2)cc1	DNMT1 block 63.9, Scp1 inh 61.4 | Scp1 confirm 77.9 | MG interference inactive | Scp-1 Tm shift inactive | DNMT1 inh conf inactive | Beacon interf inactive
CC1CN(C(=S)Nc2cccc(Cl)c2Cl)CC(C)O1 (stereo not drawn)	none
CC(=O)c1c(O)cc(=O)n(-c2ccccc2)c1-c1ccc(Cl)cc1	none
Cc1cccc(OCC(=O)NNC(=O)CSc2ncc(C#N)c(N)n2)c1	none
O=Cc1c(NCc2ccccc2)c2ccccc2[nH]c1=O	none
CCCCc1ccc(NC(=O)c2ccc(N(C)S(C)(=O)=O)cc2)cc1	none
O=C1C2C(C(=O)N1/N=C/c1cc([N+](=O)[O-])c(O)cc1O)C1C=CC2C12CC2 (stereo not drawn)	DNMT1 block 82.9, Scp1 inh 64.2 | Scp1 confirm 64.5 | MG interference inactive | Scp-1 Tm shift 5.9 | DNMT1 inh conf inactive | Beacon interf inactive
CCC1=NN2C(=N)/C(=C\c3ccc(OCc4cc(=O)n5nc(CC)sc5n4)c(OC)c3)C(=O)N=C2S1	SUMO1-SIM PPI 43.8, DNMT1 block 86.8, Scp1 inh 74.6 (no result: GRK2 aptamer HTS) | Scp1 confirm 50.7 | MG interference inactive | Scp-1 Tm shift inactive | DNMT1 inh conf inactive | Beacon interf inactive
CCOc1ccccc1C(O)C1=CC(=O)c2ccccc2C1=O (stereo not drawn)	DNMT1 block 95.8, Scp1 inh 74.7 (no result: GRK2 aptamer HTS) | Scp1 confirm 54.1 | MG interference inactive | Scp-1 Tm shift 14.3 | DNMT1 inh conf inactive | Beacon interf inactive
CC1=CCC(C(=O)O)C(C(=O)NC2CCCCC2)C1 (stereo not drawn)	SUMO1-SIM PPI 50.6, DNMT1 block 78.7, GRK2 aptamer HTS 89.0, Scp1 inh 100.0 | Scp1 confirm 75.5 | MG interference inactive | Scp-1 Tm shift inactive | DNMT1 inh conf inactive | Beacon interf inactive
Cc1ccc(NC(=O)CCc2nc3sc4c(c3c(=O)[nH]2)CCCC4)nc1	DNMT1 block 50.3, Scp1 inh 61.6 | Scp1 confirm 66.0 | MG interference inactive | Scp-1 Tm shift 9.0 | DNMT1 inh conf inactive | Beacon interf inactive
COc1cc(NC(=O)c2ccccc2)c(OC)cc1NC(=O)Cc1cccs1	DNMT1 block 72.6, Scp1 inh 71.4 | Scp1 confirm 65.7 | MG interference inactive | Scp-1 Tm shift 8.0 | DNMT1 inh conf inactive | Beacon interf inactive
COCCCNC(=O)COc1ccc(S(=O)(=O)NCc2ccccc2)cc1Cl	none
N#Cc1c(/N=C/c2ccc(-c3ccccc3C(=O)O)o2)sc2c1CCCC2	DNMT1 block 51.7, Scp1 inh 57.4 | Scp1 confirm 43.4 | MG interference inactive | Scp-1 Tm shift 8.0 | DNMT1 inh conf inactive | Beacon interf inactive
CSCCC(NS(=O)(=O)c1ccc(C)cc1C)C(=O)Nc1cccnc1 (stereo not drawn)	none
Cc1ccc([N+](=O)[O-])cc1NC(=O)Cc1cccs1	DNMT1 block 80.7, Scp1 inh 66.6 | Scp1 confirm 60.5 | MG interference inactive | Scp-1 Tm shift 5.9 | DNMT1 inh conf inactive | Beacon interf inactive
Cc1ccc(CNC(=O)CCS(=O)(=O)c2ccc(Br)cc2)cc1	DNMT1 block 89.3, Scp1 inh 83.9 (no result: GRK2 aptamer HTS) | Scp1 confirm 76.4 | MG interference inactive | Scp-1 Tm shift inactive | DNMT1 inh conf inactive | Beacon interf inactive
O=C1C=C(O)c2c(O)cccc2C1=O	none (no result: STEP inh, SUMO1-SIM PPI, DNMT1 block, Scp1 inh, LMPTP block)
C[C@H](CO)N1C[C@H](C)[C@@H](CN(C)Cc2ccc(Cl)c(Cl)c2)Oc2c(NC(=O)Cc3ccccc3)cccc2C1=O	none
COc1ccc(CCNC(=O)CCn2c(SCC(=O)N3CCCC3)nc3ccccc3c2=O)cc1OC	none
COc1cccc(C(C)(O)c2nc(-c3cccc(NC(C)=O)c3)cs2)c1 (stereo not drawn)	none (no result: GRK2 aptamer HTS, Scp1 inh)
Cc1ccc(S(=O)(=O)Cc2ccc(C(=O)N3CCc4ccccc4C3)o2)cc1	DNMT1 block 81.0, Scp1 inh 75.5 | Scp1 confirm 54.1 | MG interference inactive | Scp-1 Tm shift inactive | DNMT1 inh conf inactive | Beacon interf inactive
